The record followed here is ChEMBL document CHEMBL1122853, “New bicyclic antidepressant agent. Synthesis and activity of napactadine and related compounds” (J Med Chem, 1985).

Activity calls are given as the source filed them. The rule behind the calls is not given here.

In general, ED50 refers to the dose at which the effect has come halfway, by size or by number of responders. In general, LD50 refers to the dose expected to kill half of the subjects tested. Low readings indicate greater toxicity, high ones lower toxicity.

Data set [1] concerns Mus musculus. The experiment in a line: Effective dose required to prevent reserpine ptosis in mice, administered (po)orally. The format is functional. The essentials: (§1)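 Male Swiss-Webster or Harlan ICR mice, five per dose. Drug in saline given po or ip per line. Reserpine 2.5 mg/kg ip 30 min later. Complete absence of ptosis at 45 min after reserpine scored as positive. ED50 by Litchfield-Wilcoxon or Horn method, with 95% confidence intervals.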

Data set [2] concerns Mus musculus. The data set can be described thus: (§2) Effective dose required to prevent reserpine ptosis in mice, administered intraperitoneally. The format is functional. Conditions: ip. Put shortly:
as §1

For data set [3], the system named is Mus musculus. Described as §2. The format is functional. Conditions: ip. The essentials:
as §1
The source holds these as a separate data set.

Data set [4] concerns Mus musculus. The experiment in a line: Compound (administered intraperitoneally) was tested for yohimbine lethality potentiation. The format is functional. The conditions noted are these: ip. Put shortly: (§3)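 Male Swiss-Webster or Swiss ND/4 mice, 20-24 g, randomized into groups of 10 and housed five per cage. Test drug in saline given ip, with a saline control group. Yohimbine hydrochloride 20 mg/kg sc was given 30 min later, and mice were then reaggregated.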

Data set [5] concerns Mus musculus. The experiment in a line: Electrical shock aggression was evaluated in mice, administered intraperitoneally; NA means no aggression blockade at 46.4 mg/kg. The class given is functional, organism-based. Details: dose 46.4 mg/kg. The essentials: (§4)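 Pairs of mice placed under an inverted 1000 cm3 beaker and shocked through the floor grid (3 mA, 3 Hz) for 2 min. Drug given ip 30 min before testing; scored all-or-none against a saline group. Fighting counted as inhibited when mean attacks fell 1.5 SD below the vehicle mean.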

The nature of data set [6]: Lethal dose in mouse i.p. The class given is toxicity, organism-based. Conditions: in vivo, ip. Put shortly: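 Male Swiss-Webster albino mice, 20-24 g, in groups of five. Each group received one dose ip in saline (prepared 30 min before injection) at 10 mL/kg. Mice were held singly for about 5 h, then housed together with food and water. Deaths were counted at 1 and 24 h. LD50 by Litchfield-Wilcoxon.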

The nature of data set [7]: Lethal dose in mouse p.o. Conditions: in vivo, po. The format is toxicity, organism-based.
Data set [8] is described as follows: Therapeutic index administered perorally in mouse. The class given is organism-based. The conditions noted are these: in vivo, po, read-out: Therapeutic index. Put shortly: (§5)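 Index from mouse LD50 over reserpine-ptosis ED50 by the same route. […] Deaths recorded at 1 and 24 h; Litchfield-Wilcoxon calculation.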
A short description of data set [9]: Therapeutic index after administered intraperitoneally in mouse. The class given is organism-based. The conditions noted are these: in vivo, ip, read-out: Therapeutic index. The essentials:
as §5

Data set [10] relates to Mus musculus. The experiment in a line: (§6) Effective dose required to potentiate yohimbine hydrochloride induced lethality in mice, administered intraperitoneally. The format is functional. The conditions noted are these: ip. The essentials:
as §3

The subject of data set [11] is Mus musculus. The data set is described as §6. The format is organism-based. Conditions: in vivo, ip. Put shortly: as §3
The test system of data set [12] is Mus musculus. The data set can be described thus: Effective dose required to prevent reserpine ptosis in mice administered po. The format is functional. Put shortly: as §1
Data set [13] concerns Mus musculus. The data set can be described thus: Electrical shock aggression was evaluated in mice, administered intraperitoneally. The class given is functional. The conditions noted are these: ip. Put shortly: as §4
Data set [14] in a line: Therapeutic index administered intraperitoneally in mouse. The class given is organism-based. The conditions noted are these: in vivo, ip, read-out: Therapeutic index. Put shortly:
as §5

Regarding `C/N=C(\NC)c1ccc(Cl)c(Cl)c1.Cl`, the ED50 with Mus musculus [1] turned out to be 10.8 mg/kg; in the data set on Mus musculus [2], 9.3 mg/kg; in the data set on Mus musculus [3], 9.3 mg/kg; in the data set with Mus musculus [4], 2.4 mg/kg; in the data set on Mus musculus [10], 2.4 mg/kg. For the same compound, the ED50 result in the data set on Mus musculus [5] was “inactive”. For the same compound, the LD50 in data set [6] was 60 mg/kg; in data set [7], 215 mg/kg. Also, the values for the selectivity ratio in [8] and in [9] were 20 and 6, respectively.

In the case of `C/N=C(/Cc1ccc(Cl)cc1)NC.Cl`, the 50% effective dose (ED50) with Mus musculus [11] stood at 15 mg/kg; in the data set on Mus musculus [2] it was 2.3 mg/kg; in the data set on Mus musculus [12], 3.4 mg/kg; with Mus musculus [13], 43 mg/kg. In addition, the results for the LD50 in data set [6] and in data set [7] were 69.4 mg/kg and 430 mg/kg, respectively. The selectivity ratio in data set [14] is 30; in [8], 127.
